# TLR9-MyD88 block = TLR9-MyD88 interaction inhibition; Q9NR96+Q99836; CHO BLA complementation TLR9-MyD88, CCF4 FRET ratio; inhibition, % at 4.98 µM; actives 0.21% (n = 340,000); AID 504734;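 active = inhibition above the mean over all tested compounds plus 3 SD, cut at about 21% in these data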
# CHOP inh = CHOP inhibition in unfolded protein response. CHO-K1 CHOP-promoter luciferase, tunicamycin-induced, 15-18 h. inhibition, % at 10 µM. actives 3.8% (n = 220,000). AID 2732;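 active = compounds that reduced the stress-induced luciferase reporter signal by more than about 70% of percent inhibition, limit read from the data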
# UPR XBP1 act = adaptive UPR (XBP1) activation; actives 0.33% (n = 330,000); CHO-XBP1 luciferase reporter, IRE1-XBP1 UPR activation, luminescence; percent of tunicamycin response, DMSO as zero; activation, % at 20 µM; AID 463104;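 active = versus positive control, 20 µM dose yields 30% or more activation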
#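 Test system: CHO-XBP1 luciferase reporter cells | Buffer or medium: Serum-containing F12 medium, 10% FBS | Schedule: 6 h compound exposure at 37 °C, 5% CO2 | Detection: Steady-Glo luciferase glow luminescence, 10 min after reagent addition | Read-out basis: Activation, % of tunicamycin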
# UPR CHOP act = activators of apoptotic arm of unfolded protein response (CHOP); CHO-CHOP luciferase reporter, UPR activation, luminescence; percent of tunicamycin response over DMSO baseline; activation, % at 10 µM; actives 0.34% (n = 330,000);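 active = at 10 µM dose, activation of 40% or more, normalized to positive control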
#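 assay system = CHO CHOP reporter cells | amount = 500 CHO-CHOP cells per well | buffer or medium = F12 with 10% FBS | incubation = 16-18 h cell attachment, then 6 h compound exposure, 37 °C | detection = luminescence read with Steady-Glo | read-out = percent activation relative to tunicamycin control | controls = tunicamycin high control, DMSO low control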
# NOD2-RIPK2 inh = blocks binding of human NOD2 to RIPK2 | CHO BLA complementation NOD2-RIPK2, CCF4 ratio | actives 0.38% (n = 360,000) | O43353 | inhibition, % at 4.98 µM; in the data active = inhibition above about 21%
# TLR4-MyD88 BLA = blocks binding of human TLR4 to MyD88; HeLa CL3-4 TLR4/MyD88 BLA complementation, FRET ratio; inhibition, % at 8.4 µM; actives 0.18% (n = 200,000); in the data active = inhibition above about 25%
# CHOP confirm = confirmation of CHOP induction inhibitors | actives 45% (n = 2,100) | AID 504437 | CHO-CHOP promoter luciferase reporter, tunicamycin-induced, luminescence | shares compounds with CHOP inh | inhibition, % at 10 µM;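 active = mean of three repeat readings of reporter signal inhibition above a set limit, cut at about 70% in these data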
# Hits are given with their value; n = inactive; x = no result shown. The full list was thinned out, with hits kept by preference.
SMILES,TLR9-MyD88 block,CHOP inh,UPR XBP1 act,UPR CHOP act,NOD2-RIPK2 inh,TLR4-MyD88 BLA,CHOP confirm
CS(=O)(=O)c1ccc(C(=O)OCC(=O)NC(=O)C2CCCCC2)cc1[N+](=O)[O-],n,97.0,n,n,n,n,n
CC[C@H](C)[C@@H](C(=O)N1CCNCC1)n1cc([C@@H](N)CC(C)C)nn1,n,n,n,n,n,n,x
CCn1nc(C)cc1C(=O)Sc1ccc(Cl)cc1Cl,n,n,n,n,n,x,x
O=C(CN1CCN(c2ncc(C(F)(F)F)cc2Cl)CC1)NCCNc1ncc(C(F)(F)F)cc1Cl,n,101.1,n,n,n,n,105.6
O=C1CC(c2ccco2)CC(O)=C1C=Nc1ccccc1-c1ccccc1 (configuration not stated),n,104,n,n,n,n,95
O=C(COc1ccc(Cl)cc1Cl)Nc1ccccn1,n,100,n,n,n,n,92
O=C(NCc1ccncc1)[C@@H]1CCCN1C(=O)[C@@H]1CCCN1C(=O)c1c(F)cccc1F,x,x,x,x,n,x,x
COCCCn1cc(CN2CC(N3CCN(Cc4ccccc4F)CC3)CS2(=O)=O)nn1 (configuration not stated),x,x,x,x,n,x,x
N#Cc1c(N)nc(-c2ccccc2)nc1-c1ccccc1,n,107,n,n,n,n,n
CCOc1cccc(CNc2ccc(O)cc2)c1OCc1ccc(Cl)cc1Cl,n,100.5,n,n,n,n,112.2
Cc1cc(C)n2c(=O)c3ccc(Cl)cc3nc2c1C#N,n,n,n,n,n,n,x
C=C(C(=O)c1ccccc1)C(c1ccccc1)C(C)C(=O)c1ccccc1 (configuration not stated),n,n,n,n,n,n,x
CC1(C(=O)NS(=O)(=O)C2CC2)CCN(C(=O)c2cc3ccccc3s2)C1 (configuration not stated),x,x,x,x,n,x,x
CCc1nc2ccc(C(=O)NC3CCN(Cc4ccccc4)CC3)cn2c1N(CC)Cc1cccc(Br)c1,x,x,x,x,n,x,x
COc1ccc(Nc2ncnc3ccccc23)c(OC)c1,n,n,n,n,n,n,x
COC(=O)C1=C(C)N(Cc2ccccc2)C(=NCc2ccc(OC)cc2)N[C@H]1c1cccc(F)c1,n,x,n,n,n,x,x
Cc1ccc(-c2cc(C(=O)NCc3cnn(C)c3)c3cc(Br)ccc3n2)cc1,n,101,n,n,n,n,n
Cc1cc(N/N=C/c2ccc(O)c(C)c2O)nc(-c2ccccc2O)n1,n,107.3,x,x,n,n,n
O=C1C2CCC(C2)C1CN1CCOCC1 (configuration not stated),n,x,x,x,n,x,x
CC(=O)NC(c1ccccc1)c1nc(-c2cccc(F)c2)cs1 (configuration not stated),x,x,x,x,n,x,x
O=C(NNc1ccccc1Br)C(O)(c1cccc(C(F)(F)F)c1)c1cccc(C(F)(F)F)c1,n,102.7,n,n,n,n,118.5
O=C(Nc1ccc2c(c1)CCC2)C1COc2ccccc2O1 (configuration not stated),n,n,n,n,n,n,x
COc1ccc(C(=O)NC2CC2)cc1OC1CCN(Cc2ccccc2)CC1,n,x,n,n,n,x,x
Oc1[nH]c2ccccc2c1N=NC(=S)NCCc1ccccc1,n,104.8,x,x,n,n,75.6
Cc1cccnc1NC(=O)c1c(O)c2ccccc2n(C)c1=O,n,97.9,n,n,n,n,99.6
SMILES,TLR9-MyD88 block,CHOP inh,UPR XBP1 act,UPR CHOP act,NOD2-RIPK2 inh,TLR4-MyD88 BLA,CHOP confirm
CCCc1ccc(C(=O)NNC(=O)c2ccc(Br)cc2)cc1,n,98.8,n,n,n,n,n
O=C(Nc1cccc(-c2nc3ncccc3o2)c1)c1sc2ccccc2c1Cl,n,104,n,n,n,n,103
COC(=O)c1ccccc1NC1=C/C(=N\S(=O)(=O)c2cccs2)c2ccccc2C1=O,n,106.7,n,n,n,n,109.2
CCCCc1ccc(NC(=S)NCc2cccc(OC)c2)cc1,n,101.5,n,n,n,n,n
Cc1ccc(NC(=O)c2cc(N3C(=O)CCC3=O)ccc2N2CCOCC2)cc1,n,n,n,n,n,n,x
COc1ccccc1N1CCN(/N=C/C=C\c2ccccc2[N+](=O)[O-])CC1,n,n,n,n,n,n,x
Cc1cc2c(cc1C)CSC(c1ccccc1O)SC2,n,108.3,n,n,n,n,110.7
CCSc1nnc(NC(=O)C2CC2c2ccccc2)s1 (configuration not stated),n,102,n,n,n,n,n
CCOc1ccc2nc(-c3ccccc3)nc(SCC(=O)Nc3ncc(C)s3)c2c1,n,98.4,n,n,n,n,n
Cc1c(NC(=O)c2ccc3c(c2)OCO3)cccc1-c1nc2ccccc2o1,n,n,n,n,n,n,x
Clc1ccc(C2=CC(c3ccco3)n3ncnc3N2)cc1 (configuration not stated),n,n,n,n,n,n,x
O=C(Nc1ccc(Cl)cc1)c1csc([C@@H]2O[C@H](CO)[C@@H](O)[C@H]2O)n1,x,x,x,x,n,x,x
Oc1cccc(C2c3[nH]c4ccccc4c3CCN2Cc2ccc3c(c2)CCO3)c1 (configuration not stated),n,105.8,n,n,n,n,n
CCCCc1c(C)nn(-c2nnc3c4ccccc4n(CC)c3n2)c1C,n,105,n,n,n,n,99
Cc1ccc(C(=O)c2ccccc2C(=O)OCC(=O)NCCc2ccc(Cl)cc2Cl)cc1,n,n,n,n,n,n,x
O=[N+]([O-])c1ccc(NCc2ccc(Cl)cc2)nc1,n,n,n,n,n,x,x
COc1ccc(/C=C/C(=O)c2cc(Br)ccc2OC(=O)c2ccco2)cc1OC,n,n,n,n,n,n,x
Cc1ccc(-n2c(C)cc(C3N=C(N)Nc4nc5ccccc5n43)c2C)c(C)c1 (configuration not stated),n,100,n,n,n,n,n
Cc1nc2cc(N)ccc2n1C1CCCCC1,n,n,n,n,n,n,x
CC1(C)CCCN(Cc2c(O)ccc3c(=O)c(-c4nc5ccccc5s4)c(N)oc23)C1,n,104,n,n,n,x,n
Cc1ccc(SCC(=O)Nc2ccc(-c3nc4ccccc4[nH]3)cc2)cc1,n,102.0,n,n,n,n,n
CCCCN(CCCNC(=O)Cn1nc(CC)n2c(cc3sc(C)cc32)c1=O)Cc1ccccc1,n,x,n,n,n,x,x
O=C(CCl)Nc1cccc(-c2cnc3ccccc3n2)c1,n,x,n,n,n,n,84
CN1C[C@@H]2[C@@H]3C(=O)N(C)C(=O)[C@@H]3[C@](C)(C1=O)N2C(=O)c1ccc(C(C)(C)C)cc1,n,x,x,x,n,x,x
Cn1c(=O)n(C)c2cc(/C=N/NC(N)=S)ccc21,n,n,n,n,n,n,x
